What was measured:
Details in all cases: stereoisomer not certain
OR8K1 (Homo sapiens) = OR8K1 (Homo sapiens) (UniProt Q8NGG5)
Procedure, shortened: (§1)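 Values were gathered from published papers (main text and supplementary material), with extra details requested from the original authors when needed, and checked for typos and inconsistencies. Each receptor–molecule pair is called responsive (active) if the original authors judged the measured signal statistically different from baseline, and non-responsive (inactive) otherwise. Assay methods varied by source, often transient mammalian cell-line luciferase assays. Recorded details include cell line, G-protein, co-transfected protein and tags.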

OR8K3 (Homo sapiens) = OR8K3 (Homo sapiens) (UniProt Q8NH51)
Procedure, shortened: as §1

OR8K5 (Homo sapiens) = OR8K5 (Homo sapiens) (UniProt Q8NH50)
Procedure, shortened: as §1

OR8S1 (Homo sapiens) = OR8S1 (Homo sapiens) (UniProt Q8NH09)
Procedure, shortened: as §1

OR8U1 (Homo sapiens) = OR8U1 (Homo sapiens) (UniProt Q8NH10)
Procedure, shortened: as §1

OR8U3 (Homo sapiens) = OR8U3 (Homo sapiens) (UniProt Q8NH85)
Procedure, shortened: as §1

OR8U8 (Homo sapiens) = OR8U8 (Homo sapiens) (UniProt P0C7N1)
Procedure, shortened: as §1

OR8U9 (Homo sapiens) = OR8U9 (Homo sapiens) (UniProt P0C7N5)
Procedure, shortened: as §1

OR9A2 (Homo sapiens) = OR9A2 (Homo sapiens) (UniProt Q8NGT5)
Procedure, shortened: as §1

OR9A4 (Homo sapiens) = OR9A4 (Homo sapiens) (UniProt Q8NGU2)
Procedure, shortened: as §1

OR9G1 (Homo sapiens) = OR9G1 (Homo sapiens) (UniProt Q8NH87)
Procedure, shortened: as §1

OR9G4 (Homo sapiens) = OR9G4 (Homo sapiens) (UniProt Q8NGQ1)
Procedure, shortened: as §1

OR8J3 E4V = system: OR8J3 E4V
Procedure, shortened: as §1

OR8U8 [1] = system: OR8U8
Procedure, shortened: as §1
Target sequence in this assay (as listed by the source): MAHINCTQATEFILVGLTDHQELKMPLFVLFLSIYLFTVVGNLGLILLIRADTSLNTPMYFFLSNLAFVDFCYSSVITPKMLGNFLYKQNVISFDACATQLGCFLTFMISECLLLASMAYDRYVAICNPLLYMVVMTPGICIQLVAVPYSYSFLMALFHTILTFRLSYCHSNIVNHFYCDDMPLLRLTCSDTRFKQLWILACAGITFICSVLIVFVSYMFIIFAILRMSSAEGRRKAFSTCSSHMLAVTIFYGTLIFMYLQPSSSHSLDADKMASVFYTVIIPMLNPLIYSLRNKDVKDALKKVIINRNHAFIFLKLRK

OR8U8 [2] = system: OR8U8; remark: listed apart in the source
Procedure, shortened: as §1
Target sequence in this assay (as listed by the source): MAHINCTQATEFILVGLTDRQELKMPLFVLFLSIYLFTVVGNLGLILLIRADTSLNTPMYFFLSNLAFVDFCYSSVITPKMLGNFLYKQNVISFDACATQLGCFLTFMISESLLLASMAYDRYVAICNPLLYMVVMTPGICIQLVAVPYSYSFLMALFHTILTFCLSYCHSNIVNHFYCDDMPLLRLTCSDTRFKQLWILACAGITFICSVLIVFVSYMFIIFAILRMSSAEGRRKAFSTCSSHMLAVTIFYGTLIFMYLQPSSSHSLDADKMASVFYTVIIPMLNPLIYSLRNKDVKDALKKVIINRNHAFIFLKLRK

OR8U9 T2A Q3H Q293R = system: OR8U9 T2A Q3H Q293R
Procedure, shortened: as §1

OR8U9 = system: OR8U9
Procedure, shortened: as §1

OR9A2 C304Y = system: OR9A2 C304Y
Procedure, shortened: as §1

OR9G4 H6Y N206D V222A = system: OR9G4 H6Y N206D V222A
Procedure, shortened: as §1

OR9G4 N206D V222A = system: OR9G4 N206D V222A
Procedure, shortened: as §1

Measured: odorant receptor agonist call

Chain of OR8U3 (Homo sapiens) (Q8NH85 whole entry): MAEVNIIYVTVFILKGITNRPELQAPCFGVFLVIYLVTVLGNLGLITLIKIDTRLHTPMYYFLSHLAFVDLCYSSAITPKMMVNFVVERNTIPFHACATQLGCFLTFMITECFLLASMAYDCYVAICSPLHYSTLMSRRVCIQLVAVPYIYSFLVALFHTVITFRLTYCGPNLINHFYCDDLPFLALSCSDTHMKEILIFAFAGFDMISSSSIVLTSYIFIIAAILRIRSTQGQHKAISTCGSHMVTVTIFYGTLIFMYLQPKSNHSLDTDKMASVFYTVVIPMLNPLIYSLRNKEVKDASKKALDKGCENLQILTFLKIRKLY
Chain of OR8S1 (Homo sapiens) (Q8NH09 whole entry): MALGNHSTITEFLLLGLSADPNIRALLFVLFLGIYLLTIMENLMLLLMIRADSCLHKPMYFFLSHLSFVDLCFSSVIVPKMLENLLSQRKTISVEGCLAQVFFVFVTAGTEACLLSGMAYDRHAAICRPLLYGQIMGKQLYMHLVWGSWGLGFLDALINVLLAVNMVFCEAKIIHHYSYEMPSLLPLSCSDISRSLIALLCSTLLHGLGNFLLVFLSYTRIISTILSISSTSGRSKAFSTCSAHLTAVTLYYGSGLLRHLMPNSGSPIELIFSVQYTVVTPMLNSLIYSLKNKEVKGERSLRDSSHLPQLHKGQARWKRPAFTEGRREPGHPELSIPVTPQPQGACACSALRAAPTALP
Chain of OR8K3 (Homo sapiens) (Q8NH51 whole entry): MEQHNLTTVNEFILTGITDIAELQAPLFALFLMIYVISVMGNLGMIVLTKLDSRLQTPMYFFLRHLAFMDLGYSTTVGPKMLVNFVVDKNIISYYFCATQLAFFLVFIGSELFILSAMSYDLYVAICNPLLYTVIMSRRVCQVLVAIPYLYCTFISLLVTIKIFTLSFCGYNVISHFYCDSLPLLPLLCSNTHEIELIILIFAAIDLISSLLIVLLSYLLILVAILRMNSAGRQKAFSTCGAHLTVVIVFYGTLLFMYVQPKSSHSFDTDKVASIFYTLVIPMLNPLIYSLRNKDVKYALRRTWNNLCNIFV
Chain of OR9A4 (Homo sapiens) (Q8NGU2 whole entry): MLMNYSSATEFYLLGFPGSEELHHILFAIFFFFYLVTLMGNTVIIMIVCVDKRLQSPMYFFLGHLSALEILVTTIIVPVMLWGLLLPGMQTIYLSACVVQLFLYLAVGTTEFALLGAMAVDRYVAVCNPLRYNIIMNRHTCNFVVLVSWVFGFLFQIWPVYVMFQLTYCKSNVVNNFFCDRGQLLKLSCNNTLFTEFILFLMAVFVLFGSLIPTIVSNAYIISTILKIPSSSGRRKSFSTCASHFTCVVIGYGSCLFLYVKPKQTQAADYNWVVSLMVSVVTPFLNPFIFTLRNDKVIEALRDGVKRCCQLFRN
Chain of OR8K5 (Homo sapiens) (Q8NH50 whole entry): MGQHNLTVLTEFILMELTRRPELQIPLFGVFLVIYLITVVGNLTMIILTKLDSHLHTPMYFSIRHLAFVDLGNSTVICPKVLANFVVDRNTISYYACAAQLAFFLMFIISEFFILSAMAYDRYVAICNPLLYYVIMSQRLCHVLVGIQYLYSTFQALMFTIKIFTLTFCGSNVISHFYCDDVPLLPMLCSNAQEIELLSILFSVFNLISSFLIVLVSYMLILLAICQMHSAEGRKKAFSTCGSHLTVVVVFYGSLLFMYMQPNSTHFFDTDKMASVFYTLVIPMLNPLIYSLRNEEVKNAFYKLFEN
Chain of OR9G1 (Homo sapiens) (Q8NH87 whole entry): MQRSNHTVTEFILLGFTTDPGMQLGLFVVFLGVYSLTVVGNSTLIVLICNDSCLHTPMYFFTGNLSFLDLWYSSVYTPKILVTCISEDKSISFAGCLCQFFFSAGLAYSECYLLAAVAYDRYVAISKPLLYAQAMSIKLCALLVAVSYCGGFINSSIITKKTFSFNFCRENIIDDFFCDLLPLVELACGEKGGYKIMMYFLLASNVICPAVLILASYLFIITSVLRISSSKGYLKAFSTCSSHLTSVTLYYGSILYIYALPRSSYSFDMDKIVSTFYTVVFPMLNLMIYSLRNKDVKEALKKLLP
Chain of OR8U9 (Homo sapiens) (P0C7N5 whole entry): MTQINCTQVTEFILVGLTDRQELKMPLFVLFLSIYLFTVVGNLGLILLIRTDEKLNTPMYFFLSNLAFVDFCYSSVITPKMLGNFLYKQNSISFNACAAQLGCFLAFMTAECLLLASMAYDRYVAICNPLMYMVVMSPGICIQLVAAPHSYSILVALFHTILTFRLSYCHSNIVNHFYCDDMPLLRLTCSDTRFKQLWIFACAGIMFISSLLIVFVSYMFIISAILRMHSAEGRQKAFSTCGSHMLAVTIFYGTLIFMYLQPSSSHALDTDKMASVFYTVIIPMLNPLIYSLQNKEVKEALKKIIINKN
Chain of OR9G4 (Homo sapiens) (Q8NGQ1 whole entry): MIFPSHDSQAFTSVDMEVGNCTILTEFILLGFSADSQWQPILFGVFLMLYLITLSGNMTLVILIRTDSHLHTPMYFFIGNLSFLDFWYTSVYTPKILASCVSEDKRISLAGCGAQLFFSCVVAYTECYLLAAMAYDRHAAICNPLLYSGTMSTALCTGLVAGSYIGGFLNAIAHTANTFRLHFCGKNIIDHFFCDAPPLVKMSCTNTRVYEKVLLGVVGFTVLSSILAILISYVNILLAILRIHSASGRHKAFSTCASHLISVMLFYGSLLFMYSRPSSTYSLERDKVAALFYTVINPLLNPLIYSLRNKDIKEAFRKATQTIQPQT
Chain of OR8U1 (Homo sapiens) (Q8NH10 whole entry): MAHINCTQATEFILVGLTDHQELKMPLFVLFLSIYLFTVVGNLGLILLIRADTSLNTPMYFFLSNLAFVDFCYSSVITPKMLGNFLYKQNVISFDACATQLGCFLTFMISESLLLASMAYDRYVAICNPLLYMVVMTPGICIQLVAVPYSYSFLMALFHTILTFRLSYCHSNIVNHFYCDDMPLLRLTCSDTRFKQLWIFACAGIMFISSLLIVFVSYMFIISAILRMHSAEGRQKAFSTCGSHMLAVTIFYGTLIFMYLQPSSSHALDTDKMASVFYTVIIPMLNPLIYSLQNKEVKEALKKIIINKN
Chain of OR8K1 (Homo sapiens) (Q8NGG5 whole entry): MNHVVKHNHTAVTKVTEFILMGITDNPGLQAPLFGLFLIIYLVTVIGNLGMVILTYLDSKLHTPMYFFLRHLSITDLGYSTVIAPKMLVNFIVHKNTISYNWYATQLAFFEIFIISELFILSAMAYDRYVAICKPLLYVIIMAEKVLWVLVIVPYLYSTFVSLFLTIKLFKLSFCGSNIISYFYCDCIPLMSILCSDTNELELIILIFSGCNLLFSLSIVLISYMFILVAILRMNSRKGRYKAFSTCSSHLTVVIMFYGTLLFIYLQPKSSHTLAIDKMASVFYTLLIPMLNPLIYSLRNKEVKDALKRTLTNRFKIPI
Chain of OR9A2 (Homo sapiens) (Q8NGT5 whole entry): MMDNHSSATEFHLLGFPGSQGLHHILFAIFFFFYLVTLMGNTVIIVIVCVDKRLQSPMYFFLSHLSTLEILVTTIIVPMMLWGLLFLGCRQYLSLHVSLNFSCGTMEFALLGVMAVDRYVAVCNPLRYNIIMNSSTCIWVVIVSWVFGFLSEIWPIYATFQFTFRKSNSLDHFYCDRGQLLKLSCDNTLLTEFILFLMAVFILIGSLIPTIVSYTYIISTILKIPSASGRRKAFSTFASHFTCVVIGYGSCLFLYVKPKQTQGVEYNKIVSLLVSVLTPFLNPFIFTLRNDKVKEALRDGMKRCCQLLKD
Chain of OR8J3 E4V (as listed by the source): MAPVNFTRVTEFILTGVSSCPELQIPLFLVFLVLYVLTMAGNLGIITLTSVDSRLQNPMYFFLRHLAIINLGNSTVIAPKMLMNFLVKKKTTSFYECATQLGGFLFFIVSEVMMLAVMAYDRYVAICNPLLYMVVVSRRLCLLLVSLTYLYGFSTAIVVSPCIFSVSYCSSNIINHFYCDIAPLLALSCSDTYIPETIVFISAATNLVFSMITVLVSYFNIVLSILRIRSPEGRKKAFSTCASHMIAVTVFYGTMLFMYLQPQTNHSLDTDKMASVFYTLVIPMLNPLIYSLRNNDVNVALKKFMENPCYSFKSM
Chain of OR9A2 C304Y (as listed by the source, stated change not applied): as the sequence (Q8NGT5 whole entry) above, with C304Y counted along it
Chain of OR8U9 (as listed by the source): as the sequence (P0C7N5 whole entry) above, with Q293R counted along it
Chain of OR8U8 (Homo sapiens) (P0C7N1 whole entry): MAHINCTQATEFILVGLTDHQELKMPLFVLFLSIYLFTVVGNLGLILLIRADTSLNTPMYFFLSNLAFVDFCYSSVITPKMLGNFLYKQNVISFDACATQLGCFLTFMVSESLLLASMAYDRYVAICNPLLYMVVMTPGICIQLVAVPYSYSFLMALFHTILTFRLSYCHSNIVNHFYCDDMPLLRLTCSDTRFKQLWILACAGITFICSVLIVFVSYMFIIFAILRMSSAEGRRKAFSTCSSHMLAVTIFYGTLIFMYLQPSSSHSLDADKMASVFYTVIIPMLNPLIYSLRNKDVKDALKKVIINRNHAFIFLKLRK

Cc1c([N+](=O)[O-])c(C)c([N+](=O)[O-])c(C(C)(C)C)c1[N+](=O)[O-]
not listed: OR8J3 E4V | OR8U8 [1] | OR8U8 [2] | OR8U9 T2A Q3H Q293R | OR8U9 | OR9A2 C304Y | OR9G4 H6Y N206D V222A | OR9G4 N206D V222A
inactive: all other assays above

C=CCOC(=O)Cc1ccccc1
not listed: OR8U8 (Homo sapiens)
inactive: all other assays above

Reference: the M2OR odorant receptor database
